Experimental data published in ChEMBL document CHEMBL5653631, “A Potent and Selective ULK1 Inhibitor Suppresses Autophagy and Sensitizes Cancer Cells to Nutrient Stress” (iScience, 2018).
Each block holds one molecule with its values, some of them ahead of it.

Tests used:
[1] = target: T1, Eukaryotic elongation factor 2 kinase (Homo sapiens) (UniProt O00418); assay: Inhibition of human recombinant eEF2K at 500 nM related to control ULK1
T1 sequence (whole entry): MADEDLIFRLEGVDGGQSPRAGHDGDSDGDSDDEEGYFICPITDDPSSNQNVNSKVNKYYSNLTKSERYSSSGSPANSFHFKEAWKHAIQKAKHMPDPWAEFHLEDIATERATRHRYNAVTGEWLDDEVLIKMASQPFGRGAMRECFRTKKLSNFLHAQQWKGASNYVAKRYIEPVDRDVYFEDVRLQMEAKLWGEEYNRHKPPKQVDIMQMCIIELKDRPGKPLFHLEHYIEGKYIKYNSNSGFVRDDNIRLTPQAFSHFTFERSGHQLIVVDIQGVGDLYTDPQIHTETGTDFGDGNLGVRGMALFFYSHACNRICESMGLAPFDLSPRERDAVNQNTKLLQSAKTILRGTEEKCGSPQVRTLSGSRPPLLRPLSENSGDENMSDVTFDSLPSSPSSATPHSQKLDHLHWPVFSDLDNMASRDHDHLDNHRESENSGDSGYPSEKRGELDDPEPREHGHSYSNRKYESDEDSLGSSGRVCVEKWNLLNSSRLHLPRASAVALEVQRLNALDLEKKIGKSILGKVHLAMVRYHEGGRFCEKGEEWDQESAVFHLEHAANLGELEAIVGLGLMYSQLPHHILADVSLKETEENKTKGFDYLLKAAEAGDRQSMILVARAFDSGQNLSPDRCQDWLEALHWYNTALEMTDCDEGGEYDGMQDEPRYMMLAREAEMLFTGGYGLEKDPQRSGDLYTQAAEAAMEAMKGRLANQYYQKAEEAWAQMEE

[2] = target: Activin receptor type-1-like (Homo sapiens) (UniProt P37023); assay: Inhibition of human recombinant ALK1 at 500 nM related to control ULK1
Chain of Activin receptor type-1-like (Homo sapiens) (P37023 whole entry): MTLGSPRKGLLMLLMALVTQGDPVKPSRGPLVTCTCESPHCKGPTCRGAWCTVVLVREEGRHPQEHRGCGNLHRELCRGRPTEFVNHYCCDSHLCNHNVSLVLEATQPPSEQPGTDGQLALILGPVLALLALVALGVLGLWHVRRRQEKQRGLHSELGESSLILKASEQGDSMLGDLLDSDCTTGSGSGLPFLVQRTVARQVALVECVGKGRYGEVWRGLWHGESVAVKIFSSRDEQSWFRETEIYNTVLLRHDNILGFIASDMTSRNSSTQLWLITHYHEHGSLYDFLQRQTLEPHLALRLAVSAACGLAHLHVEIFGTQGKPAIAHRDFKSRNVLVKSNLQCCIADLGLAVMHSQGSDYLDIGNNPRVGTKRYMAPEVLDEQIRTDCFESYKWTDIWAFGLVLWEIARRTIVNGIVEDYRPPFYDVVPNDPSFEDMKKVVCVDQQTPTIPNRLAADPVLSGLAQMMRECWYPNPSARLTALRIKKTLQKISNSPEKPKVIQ
Summary of the method: (§1)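 Panel of 327 recombinant human kinases, each assayed in vitro by radiometric activity assay in duplicate at a single inhibitor concentration per compound, chosen with reference to its ULK1 inhibition. Activity remaining was expressed as percent of vehicle control, and percent inhibition was calculated as 100 minus percent activity remaining.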

[3] = target: Serine/threonine-protein kinase 32A (Homo sapiens) (UniProt Q8WU08); assay: Inhibition of human recombinant YANK1 at 500 nM in presence of ATP by radiometric assay relative to control
Chain of Serine/threonine-protein kinase 32A (Homo sapiens) (Q8WU08 whole entry): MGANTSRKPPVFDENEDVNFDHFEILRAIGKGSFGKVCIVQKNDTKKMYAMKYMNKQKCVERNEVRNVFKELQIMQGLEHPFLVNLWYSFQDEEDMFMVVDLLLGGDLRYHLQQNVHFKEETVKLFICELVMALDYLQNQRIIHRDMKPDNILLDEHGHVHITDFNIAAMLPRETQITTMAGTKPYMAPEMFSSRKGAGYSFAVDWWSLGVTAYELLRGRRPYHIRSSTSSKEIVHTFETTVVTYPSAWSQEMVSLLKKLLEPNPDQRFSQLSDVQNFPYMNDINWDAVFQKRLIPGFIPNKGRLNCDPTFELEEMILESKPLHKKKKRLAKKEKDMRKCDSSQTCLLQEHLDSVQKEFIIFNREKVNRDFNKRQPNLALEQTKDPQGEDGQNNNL

[4] = target: 5'-AMP-activated protein kinase catalytic subunit alpha-1 (Homo sapiens) (UniProt Q13131); assay: Inhibition of human recombinant AMPKa1 at 500 nM in presence of ATP by radiometric assay relative to control; summary of the method: as §1
Chain of 5'-AMP-activated protein kinase catalytic subunit alpha-1 (Homo sapiens) (Q13131 whole entry, looked up): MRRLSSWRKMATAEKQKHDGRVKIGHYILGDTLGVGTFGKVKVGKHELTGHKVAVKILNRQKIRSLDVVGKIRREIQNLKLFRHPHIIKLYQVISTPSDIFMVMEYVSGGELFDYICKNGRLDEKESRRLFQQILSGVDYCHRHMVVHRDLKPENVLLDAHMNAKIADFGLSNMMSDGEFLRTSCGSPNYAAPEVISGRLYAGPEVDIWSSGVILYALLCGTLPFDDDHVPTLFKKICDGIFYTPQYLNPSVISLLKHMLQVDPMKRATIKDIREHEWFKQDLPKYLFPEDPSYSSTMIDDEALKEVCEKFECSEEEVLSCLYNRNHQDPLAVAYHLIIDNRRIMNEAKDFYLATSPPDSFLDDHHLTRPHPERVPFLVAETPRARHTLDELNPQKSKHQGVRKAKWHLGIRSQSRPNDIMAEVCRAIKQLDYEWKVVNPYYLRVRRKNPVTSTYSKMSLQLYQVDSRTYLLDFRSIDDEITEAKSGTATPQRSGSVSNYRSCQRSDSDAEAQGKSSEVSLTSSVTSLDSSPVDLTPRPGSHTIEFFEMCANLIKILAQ

[5] = target: Serine/threonine-protein kinase WNK1 (Homo sapiens) (UniProt Q9H4A3); assay: Inhibition of human recombinant Wnk1 at 40 nM related to control ULK1
Chain of Serine/threonine-protein kinase WNK1 (Homo sapiens) (Q9H4A3 whole entry, looked up): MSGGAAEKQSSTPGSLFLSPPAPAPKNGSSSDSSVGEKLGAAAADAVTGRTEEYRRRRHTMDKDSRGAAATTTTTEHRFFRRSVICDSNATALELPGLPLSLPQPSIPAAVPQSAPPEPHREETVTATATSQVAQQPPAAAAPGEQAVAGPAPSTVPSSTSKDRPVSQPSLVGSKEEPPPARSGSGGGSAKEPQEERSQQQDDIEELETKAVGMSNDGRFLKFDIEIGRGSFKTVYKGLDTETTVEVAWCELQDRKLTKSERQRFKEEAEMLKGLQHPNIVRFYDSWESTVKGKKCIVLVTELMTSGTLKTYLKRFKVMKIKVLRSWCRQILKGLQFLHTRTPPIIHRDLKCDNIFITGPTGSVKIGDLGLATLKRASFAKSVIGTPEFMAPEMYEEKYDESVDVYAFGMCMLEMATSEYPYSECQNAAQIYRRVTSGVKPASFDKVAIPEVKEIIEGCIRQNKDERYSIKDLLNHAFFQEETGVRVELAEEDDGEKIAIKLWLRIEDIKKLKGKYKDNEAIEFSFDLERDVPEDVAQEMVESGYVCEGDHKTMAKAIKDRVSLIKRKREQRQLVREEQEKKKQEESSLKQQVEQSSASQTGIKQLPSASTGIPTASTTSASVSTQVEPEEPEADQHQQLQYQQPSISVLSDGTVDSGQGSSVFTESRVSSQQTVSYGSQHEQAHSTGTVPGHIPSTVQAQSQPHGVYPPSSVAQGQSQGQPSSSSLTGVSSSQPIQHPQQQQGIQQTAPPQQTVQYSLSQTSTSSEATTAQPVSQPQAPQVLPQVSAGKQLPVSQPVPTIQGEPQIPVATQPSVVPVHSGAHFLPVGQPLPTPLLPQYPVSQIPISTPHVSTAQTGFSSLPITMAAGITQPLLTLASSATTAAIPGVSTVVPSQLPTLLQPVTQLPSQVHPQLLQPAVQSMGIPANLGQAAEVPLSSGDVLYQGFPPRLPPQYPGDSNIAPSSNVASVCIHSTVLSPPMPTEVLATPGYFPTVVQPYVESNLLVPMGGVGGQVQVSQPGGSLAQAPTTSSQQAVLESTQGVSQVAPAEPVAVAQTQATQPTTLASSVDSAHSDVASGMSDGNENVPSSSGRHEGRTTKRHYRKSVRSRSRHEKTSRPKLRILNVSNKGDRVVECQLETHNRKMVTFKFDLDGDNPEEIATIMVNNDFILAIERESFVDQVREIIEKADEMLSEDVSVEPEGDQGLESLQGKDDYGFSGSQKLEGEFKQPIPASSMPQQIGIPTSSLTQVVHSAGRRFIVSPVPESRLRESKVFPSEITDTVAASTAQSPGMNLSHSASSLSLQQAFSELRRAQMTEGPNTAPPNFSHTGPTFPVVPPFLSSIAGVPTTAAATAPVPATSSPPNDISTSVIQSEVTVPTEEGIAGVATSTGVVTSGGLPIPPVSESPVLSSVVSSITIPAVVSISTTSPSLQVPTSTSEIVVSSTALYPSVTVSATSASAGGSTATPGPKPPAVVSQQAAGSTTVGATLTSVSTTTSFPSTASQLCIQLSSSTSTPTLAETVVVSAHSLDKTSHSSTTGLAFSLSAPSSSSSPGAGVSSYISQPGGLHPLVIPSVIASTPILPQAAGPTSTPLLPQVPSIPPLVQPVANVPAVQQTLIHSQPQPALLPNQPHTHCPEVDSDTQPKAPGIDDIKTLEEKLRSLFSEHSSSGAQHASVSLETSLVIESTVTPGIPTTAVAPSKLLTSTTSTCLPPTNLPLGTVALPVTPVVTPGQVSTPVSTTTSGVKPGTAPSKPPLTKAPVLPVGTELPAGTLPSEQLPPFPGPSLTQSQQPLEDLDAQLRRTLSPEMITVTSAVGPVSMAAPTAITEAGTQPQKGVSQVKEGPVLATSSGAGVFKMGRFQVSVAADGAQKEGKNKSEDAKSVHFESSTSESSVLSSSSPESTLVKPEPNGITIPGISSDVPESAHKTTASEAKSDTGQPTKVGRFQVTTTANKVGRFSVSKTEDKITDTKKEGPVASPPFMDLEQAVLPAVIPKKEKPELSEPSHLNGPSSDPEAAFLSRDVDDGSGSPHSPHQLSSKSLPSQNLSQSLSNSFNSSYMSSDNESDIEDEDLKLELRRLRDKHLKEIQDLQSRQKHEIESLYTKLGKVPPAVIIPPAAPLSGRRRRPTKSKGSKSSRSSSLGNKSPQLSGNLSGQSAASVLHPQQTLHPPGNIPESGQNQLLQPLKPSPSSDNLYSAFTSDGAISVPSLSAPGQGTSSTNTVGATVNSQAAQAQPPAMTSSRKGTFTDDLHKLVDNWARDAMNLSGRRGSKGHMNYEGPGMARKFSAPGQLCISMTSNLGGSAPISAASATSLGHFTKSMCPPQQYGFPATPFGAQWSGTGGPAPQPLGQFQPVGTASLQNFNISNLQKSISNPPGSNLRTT

[6] = target: T2, Serine/threonine-protein kinase TAO2 (Homo sapiens) (UniProt Q9UL54); assay: Inhibition of human recombinant TAO2 at 40 nM related to control ULK1
T2 sequence (whole entry): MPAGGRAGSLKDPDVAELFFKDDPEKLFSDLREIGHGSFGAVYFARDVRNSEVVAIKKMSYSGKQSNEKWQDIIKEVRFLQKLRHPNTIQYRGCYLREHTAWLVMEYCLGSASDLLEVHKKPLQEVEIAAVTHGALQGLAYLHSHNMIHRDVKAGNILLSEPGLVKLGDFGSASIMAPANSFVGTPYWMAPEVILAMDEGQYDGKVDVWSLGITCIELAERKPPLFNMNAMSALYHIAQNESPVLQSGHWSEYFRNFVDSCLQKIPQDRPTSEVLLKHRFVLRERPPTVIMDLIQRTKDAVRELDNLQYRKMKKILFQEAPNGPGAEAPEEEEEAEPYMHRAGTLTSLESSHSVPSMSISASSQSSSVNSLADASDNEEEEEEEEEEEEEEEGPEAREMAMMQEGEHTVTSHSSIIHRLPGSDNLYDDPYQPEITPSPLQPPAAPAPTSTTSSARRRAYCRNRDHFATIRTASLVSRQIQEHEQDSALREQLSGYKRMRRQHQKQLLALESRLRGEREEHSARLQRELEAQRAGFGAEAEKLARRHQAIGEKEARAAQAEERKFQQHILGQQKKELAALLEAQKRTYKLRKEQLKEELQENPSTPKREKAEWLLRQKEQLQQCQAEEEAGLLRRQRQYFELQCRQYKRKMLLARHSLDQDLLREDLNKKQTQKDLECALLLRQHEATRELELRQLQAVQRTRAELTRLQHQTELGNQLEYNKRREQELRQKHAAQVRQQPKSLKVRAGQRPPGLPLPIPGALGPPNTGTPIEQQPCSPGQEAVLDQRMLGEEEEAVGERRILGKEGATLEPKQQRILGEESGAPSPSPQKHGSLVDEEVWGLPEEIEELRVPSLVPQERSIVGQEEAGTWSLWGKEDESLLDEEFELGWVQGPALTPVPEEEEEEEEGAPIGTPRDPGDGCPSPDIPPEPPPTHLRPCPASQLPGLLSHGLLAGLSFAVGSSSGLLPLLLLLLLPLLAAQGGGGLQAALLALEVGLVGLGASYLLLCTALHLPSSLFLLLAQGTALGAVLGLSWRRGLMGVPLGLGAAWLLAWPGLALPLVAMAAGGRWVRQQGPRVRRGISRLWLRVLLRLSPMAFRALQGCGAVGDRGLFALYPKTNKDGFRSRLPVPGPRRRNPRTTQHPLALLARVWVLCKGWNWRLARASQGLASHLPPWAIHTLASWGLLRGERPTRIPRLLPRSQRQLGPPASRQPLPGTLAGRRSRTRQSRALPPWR

[7] = target: Ribosomal protein S6 kinase alpha-2 (Homo sapiens) (UniProt Q15349); assay: Inhibition of human recombinant RSK3 at 15 nM in presence of ATP by radiometric assay relative to control
Chain of Ribosomal protein S6 kinase alpha-2 (Homo sapiens) (Q15349 whole entry): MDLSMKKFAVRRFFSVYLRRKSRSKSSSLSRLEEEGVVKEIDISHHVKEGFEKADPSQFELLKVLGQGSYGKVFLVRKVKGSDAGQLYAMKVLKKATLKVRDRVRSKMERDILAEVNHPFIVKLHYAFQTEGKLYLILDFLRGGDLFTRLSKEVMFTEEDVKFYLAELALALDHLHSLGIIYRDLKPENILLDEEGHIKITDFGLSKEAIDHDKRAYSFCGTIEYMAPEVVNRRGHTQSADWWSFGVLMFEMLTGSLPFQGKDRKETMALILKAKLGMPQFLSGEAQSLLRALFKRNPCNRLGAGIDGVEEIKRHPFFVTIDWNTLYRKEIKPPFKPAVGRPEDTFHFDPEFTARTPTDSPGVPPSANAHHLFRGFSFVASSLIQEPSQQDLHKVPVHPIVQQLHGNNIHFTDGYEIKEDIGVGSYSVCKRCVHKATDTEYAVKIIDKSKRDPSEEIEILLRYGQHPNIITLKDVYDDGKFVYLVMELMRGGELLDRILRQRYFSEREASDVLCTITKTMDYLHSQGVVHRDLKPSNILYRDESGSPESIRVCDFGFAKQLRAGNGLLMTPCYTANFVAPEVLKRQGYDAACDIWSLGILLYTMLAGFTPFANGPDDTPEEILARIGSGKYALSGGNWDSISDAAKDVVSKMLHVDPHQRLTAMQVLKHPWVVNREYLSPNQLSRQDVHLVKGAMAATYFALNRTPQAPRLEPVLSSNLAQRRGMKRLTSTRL

[8] = target: T3, TGF-beta receptor type-1 (Homo sapiens) (UniProt P36897); assay: Inhibition of human recombinant TGFbR1 at 15 nM in presence of ATP by radiometric assay relative to control
T3 sequence (whole entry): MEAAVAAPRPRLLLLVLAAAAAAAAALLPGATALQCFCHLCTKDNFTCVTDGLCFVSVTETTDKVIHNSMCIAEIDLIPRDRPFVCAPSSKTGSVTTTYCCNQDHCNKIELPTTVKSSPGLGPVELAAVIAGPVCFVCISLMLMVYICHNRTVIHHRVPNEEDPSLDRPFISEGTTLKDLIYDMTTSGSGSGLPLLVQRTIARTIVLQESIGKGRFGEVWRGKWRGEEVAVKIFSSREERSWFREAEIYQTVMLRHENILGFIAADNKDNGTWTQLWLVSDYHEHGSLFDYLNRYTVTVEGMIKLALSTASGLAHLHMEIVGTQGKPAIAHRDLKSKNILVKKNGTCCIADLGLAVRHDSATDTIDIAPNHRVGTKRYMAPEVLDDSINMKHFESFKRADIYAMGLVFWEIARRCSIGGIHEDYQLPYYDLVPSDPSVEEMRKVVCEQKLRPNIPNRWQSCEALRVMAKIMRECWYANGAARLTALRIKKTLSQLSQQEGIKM

- fold change (FC) [1]: 0.19
- fold change (FC) [2]: 0
- inhibition [3]: 0%
- inhibition [4]: 51%
SMILES: CNC(=O)c1ccccc1Oc1nc(Nc2cc(OC)c(OC)c(OC)c2)ncc1Br

- fold change (FC) [5]: 0.16
- fold change (FC) [6]: 0.04
SMILES: O=C(N[C@@H](C1CC1)C(F)(F)F)c1cc(-c2cnn3cc(-c4ccc(F)cc4)cnc23)cs1

- inhibition [7]: 3%
- inhibition [8]: 4%
SMILES: CC(C)[C@H](NC(=O)c1cc(-c2cnn3cc(-c4ccc(OCCN5CCCCC5)cc4)cnc23)cs1)C(F)(F)F
